What all share (format): biochemical
For one experiment, the target named is T1, purified rat MAO B (Rattus norvegicus, UniProt P19643).
T1 sequence (P19643 1-520): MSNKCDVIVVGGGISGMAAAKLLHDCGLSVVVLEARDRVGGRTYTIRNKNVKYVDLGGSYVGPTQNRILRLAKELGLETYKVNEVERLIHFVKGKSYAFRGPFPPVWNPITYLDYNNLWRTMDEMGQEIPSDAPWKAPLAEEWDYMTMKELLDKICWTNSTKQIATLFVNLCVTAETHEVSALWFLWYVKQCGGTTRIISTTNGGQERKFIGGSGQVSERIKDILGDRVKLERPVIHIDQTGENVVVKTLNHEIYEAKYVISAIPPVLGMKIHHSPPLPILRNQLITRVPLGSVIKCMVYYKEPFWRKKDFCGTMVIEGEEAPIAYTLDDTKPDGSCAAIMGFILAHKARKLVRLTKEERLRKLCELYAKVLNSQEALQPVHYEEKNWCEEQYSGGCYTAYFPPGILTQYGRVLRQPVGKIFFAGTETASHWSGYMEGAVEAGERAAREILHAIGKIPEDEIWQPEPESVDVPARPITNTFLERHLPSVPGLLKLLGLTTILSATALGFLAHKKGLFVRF
As to the kind of experiment: Rate of inactivation of purified rat MAO B. The settings on record: apparent pseudo-first order, 1 mM inhibitor, room temperature.

The target in another experiment is T2, rat MAO A (Rattus norvegicus, UniProt P21396).
T2 sequence (P21396 1-526): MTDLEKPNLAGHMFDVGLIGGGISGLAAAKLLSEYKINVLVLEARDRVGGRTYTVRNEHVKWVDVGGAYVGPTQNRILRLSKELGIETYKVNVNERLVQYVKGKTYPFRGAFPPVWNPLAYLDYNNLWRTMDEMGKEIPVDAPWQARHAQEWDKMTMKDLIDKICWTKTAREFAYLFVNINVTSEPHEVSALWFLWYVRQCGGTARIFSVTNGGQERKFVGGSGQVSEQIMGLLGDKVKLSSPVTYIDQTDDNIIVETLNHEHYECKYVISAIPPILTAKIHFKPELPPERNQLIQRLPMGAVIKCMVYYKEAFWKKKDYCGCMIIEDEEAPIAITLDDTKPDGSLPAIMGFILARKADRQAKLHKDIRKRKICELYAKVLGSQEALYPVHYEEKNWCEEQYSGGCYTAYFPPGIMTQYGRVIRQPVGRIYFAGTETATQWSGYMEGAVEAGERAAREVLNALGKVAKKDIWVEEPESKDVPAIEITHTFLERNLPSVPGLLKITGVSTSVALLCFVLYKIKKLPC
As to the kind of experiment: Inhibition of recombinant rat MAO A in P. pastoris mitochondria. The settings on record: intact yeast mitochondria.

Experiment [1] has as its target T3, MOM-bound rat MAO B (Rattus norvegicus, UniProt P19643).
T3 sequence (P19643 1-520): T1 sequence (P19643 1-520)
As to the kind of experiment: Rate of inactivation of MOM-bound recombinant rat MAO B. The settings on record: apparent pseudo-first order, 1 mM inhibitor, room temperature.

Experiment [2] concerns the target T4, MOM-bound rat MAO A (Rattus norvegicus, UniProt P21396).
T4 sequence (P21396 1-526): T2 sequence (P21396 1-526)
As to the kind of experiment: Rate of inactivation of MOM-bound recombinant rat MAO A. Particulars: apparent pseudo-first order, 1 mM inhibitor, room temperature. In a few lines:
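Outer-membrane-bound rat MAO A came from Pichia pastoris KM71 mitochondria, isolated by osmotic shock, sonication and sucrose gradient. Membranes were incubated with 1 mM test compound at room temperature, with an uninhibited control. Remaining activity over time was followed spectrophotometrically at 25°C. Apparent pseudo-first-order rate constants were obtained from exponential fits of activity decay.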

Another experiment addresses T5, rat MAO B (Rattus norvegicus, UniProt P19643).
T5 sequence (P19643 1-520): T1 sequence (P19643 1-520)
As to the kind of experiment: Inhibition of recombinant rat MAO B in P. pastoris mitochondria. Particulars: intact yeast mitochondria.

Another experiment deals with T6, purified rat MAO A (Rattus norvegicus, UniProt P21396).
T6 sequence (P21396 1-526): T2 sequence (P21396 1-526)
As to the kind of experiment: Rate of inactivation of purified rat MAO A. The settings on record: apparent pseudo-first order, 1 mM inhibitor, room temperature. In a few lines: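 Recombinant rat MAO A was purified from Pichia pastoris KM71, with d-amphetamine removed before kinetics. The enzyme was incubated with 1 mM test compound at room temperature, with an uninhibited control. Activity loss over time was measured spectrophotometrically with kynuramine in 50 mM potassium phosphate, pH 7.5, 0.5% reduced Triton X-100, at 25°C. Pseudo-first-order rate constants came from exponential decay fits.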

A further experiment addresses T7, MAO A (Rattus norvegicus, UniProt P21396).
T7 sequence (P21396 1-526): T2 sequence (P21396 1-526)
As to the kind of experiment: Protease treatment of rat liver mitochondria, MAO A activity. Particulars: protease:protein 1:5 (w/w), room temperature. In a few lines:
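Rat liver mitochondria were isolated from a perfused Sprague-Dawley rat liver and purified on 30% Percoll. They were incubated at room temperature with trypsin at a 1:5 (w/w) protease:protein ratio. Samples taken over time were quenched with 1 mM PMSF (final). MAO A activity was measured polarographically as O2 uptake with serotonin in 50 mM potassium phosphate, pH 7.5, at 25°C.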

Experiment [3] has as its target T3, MOM-bound rat MAO B. As to the kind of experiment: Protease treatment of yeast recombinant MOM-bound rat MAO B. The settings on record: protease:protein 1:5 (w/w), room temperature. In a few lines: (§1)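 Rat MAO A or MAO B was expressed in Pichia pastoris KM71. Outer membranes were isolated by osmotic shock, mild sonication and a 30–55% sucrose gradient. Membranes were incubated at room temperature with trypsin or β-chymotrypsin at a 1:5 (w/w) protease:protein ratio. Timed samples were quenched with 1 mM PMSF (final). Residual activity was measured spectrophotometrically as product formation at 25°C.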

In experiment [4] the target is T4, MOM-bound rat MAO A. As to the kind of experiment: Protease treatment of yeast recombinant MOM-bound rat MAO A. The settings on record: protease:protein 1:5 (w/w), room temperature. In a few lines:
as §1

Some results are limits rather than exact numbers.

With `C#CCN(C)Cc1ccccc1` [Pargyline, pargyline], the “k (inactivation) MAO B (Purified)” value on purified rat MAO B was “too fast to measure”. Also, the “inhibition of rat MAO A in intact mitochondria” value at rat MAO A is “functions as an inhibitor with either enzyme”. For the same compound, the “k (inactivation) MAO B (MOM)” value on MOM-bound rat MAO B [1] is on record as “too fast to measure”. In addition, the “k (inactivation) MAO A (MOM)” value on MOM-bound rat MAO A [2] is 44.8 ± 6.2 s⁻¹. Further, at rat MAO B, the “inhibition of rat MAO B in intact mitochondria” value is on record as “functions as an inhibitor with either enzyme”. The “k (inactivation) MAO A (Purified)” value at purified rat MAO A was 9.4 ± 1.1 s⁻¹.
With trypsin, on MAO A, the “MAO A activity lost” value is listed as above 90%. Further, the “inactivation of yeast recombinant MOM-bound rat MAO B by protease” value at MOM-bound rat MAO B [3] is “no observable inactivation”. Moreover, at MOM-bound rat MAO A [4], the “inactivation of yeast recombinant MOM-bound rat MAO A by protease” value is “sensitive to trypsin”.

(Values after publication PMC3068223 (Biochemistry, 2011).)
